Results as given in ChEMBL document CHEMBL3627612, “Hirsutinolide Series Inhibit Stat3 Activity, Alter GCN1, MAP1B, Hsp105, G6PD, Vimentin, TrxR1, and Importin α-2 Expression, and Induce Antitumor Effects against Human Glioma” (J Med Chem, 2015).
Active and inactive are the calls of the source. No cut-off for these calls is given here.

Tests used:
[1] = Decrease in TxR1 cytoplasmic isoform 3 expression in human U251MG cells at 5 uM for 1 hr by mass spectrometry relative to control; format: functional, cell-based; conditions: U-251
Summary of the method: (§1)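 Global proteomic mass spectrometry of lysates from U251MG cells treated 1 h with 5 μM compound; protein levels expressed relative to DMSO-treated cells.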

[2] = test system: Glioma cell; assay: Increase in importin subunit alpha2 expression in human Glioma (G22) patient derived xenograft cells at 5 uM for 2 hrs by immunoblot analysis; format: functional
[3] = Decrease in G6PD expression in human U251MG cells at 5 uM for 1 hr by mass spectrometry relative to control; format: functional, cell-based; conditions: U-251
Summary of the method: (§2)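 U251MG cells treated 1 h with 5 μM compound; whole-cell lysates analyzed by global proteomics mass spectrometry; protein levels expressed relative to DMSO-treated cells.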

[4] = Decrease in vimentin expression in human U251MG cells at 5 uM for 2 hrs by immunoblot analysis; format: functional, cell-based; conditions: U-251
[5] = biological target: Signal transducer and activator of transcription 3 (Mus musculus) (UniProt P42227); assay: Inhibition of Stat3 dimer DNA binding activity in mouse NIH3T3/vSrc nuclear extract at 10 uM preincubated for 30 mins followed by addition of radiolabeled probe hSIE for 30 mins by EMSA in presence of 50 uM Cys
Chain of Signal transducer and activator of transcription 3 (Mus musculus) (P42227 whole entry): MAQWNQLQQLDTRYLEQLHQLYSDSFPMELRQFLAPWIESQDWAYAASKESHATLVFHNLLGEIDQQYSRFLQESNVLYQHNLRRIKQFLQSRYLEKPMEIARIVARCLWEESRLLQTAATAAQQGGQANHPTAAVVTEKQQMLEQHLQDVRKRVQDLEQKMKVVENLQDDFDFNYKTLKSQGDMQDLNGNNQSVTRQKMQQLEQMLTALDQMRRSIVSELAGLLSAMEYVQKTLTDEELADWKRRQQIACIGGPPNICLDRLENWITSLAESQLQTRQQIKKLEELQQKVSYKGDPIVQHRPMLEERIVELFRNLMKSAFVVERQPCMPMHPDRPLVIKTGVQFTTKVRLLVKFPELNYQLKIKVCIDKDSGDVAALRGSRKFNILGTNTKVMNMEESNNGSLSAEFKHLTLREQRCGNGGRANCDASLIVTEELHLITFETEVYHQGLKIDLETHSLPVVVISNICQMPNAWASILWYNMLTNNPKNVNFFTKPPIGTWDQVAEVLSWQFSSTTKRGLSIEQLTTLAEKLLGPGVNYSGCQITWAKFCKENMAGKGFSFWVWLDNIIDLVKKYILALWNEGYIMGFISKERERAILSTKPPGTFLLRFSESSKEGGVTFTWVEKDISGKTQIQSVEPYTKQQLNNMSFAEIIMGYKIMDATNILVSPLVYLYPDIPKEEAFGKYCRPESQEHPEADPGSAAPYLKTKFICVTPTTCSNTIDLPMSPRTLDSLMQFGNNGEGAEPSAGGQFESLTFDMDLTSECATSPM

[6] = test system: U-251; assay: Antitumor activity against human U251MG cells xenografted in mouse assessed as decrease in tumor growth at 2 mg/kg three times a week for 33 days administered via oral gavage; format: functional, organism-based
Summary of the method: (§3)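 Female athymic nude mice, 4 weeks old, given subcutaneous flank injections of 7.3×10^6 U251MG cells in PBS/matrigel; dosing began at 170–250 mm3 tumors (day 20). Oral gavage 2 mg/kg, vehicle 1% DMSO, for 33 days. Caliper volumes V = 0.52×a²×b, compared with vehicle by paired t test; tumor lysates immunoblotted for pStat3, Stat3, GAPDH.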

[7] = biological target: Heat shock protein 105 kDa (Homo sapiens) (UniProt Q92598); assay: Decrease in Hsp105 expression in human Glioma (G22) patient derived xenograft cells at 5 uM for 2 hrs by immunoblot analysis; format: functional; conditions: Glioma cell
Chain of Heat shock protein 105 kDa (Homo sapiens) (Q92598 whole entry, the tested form may be a part): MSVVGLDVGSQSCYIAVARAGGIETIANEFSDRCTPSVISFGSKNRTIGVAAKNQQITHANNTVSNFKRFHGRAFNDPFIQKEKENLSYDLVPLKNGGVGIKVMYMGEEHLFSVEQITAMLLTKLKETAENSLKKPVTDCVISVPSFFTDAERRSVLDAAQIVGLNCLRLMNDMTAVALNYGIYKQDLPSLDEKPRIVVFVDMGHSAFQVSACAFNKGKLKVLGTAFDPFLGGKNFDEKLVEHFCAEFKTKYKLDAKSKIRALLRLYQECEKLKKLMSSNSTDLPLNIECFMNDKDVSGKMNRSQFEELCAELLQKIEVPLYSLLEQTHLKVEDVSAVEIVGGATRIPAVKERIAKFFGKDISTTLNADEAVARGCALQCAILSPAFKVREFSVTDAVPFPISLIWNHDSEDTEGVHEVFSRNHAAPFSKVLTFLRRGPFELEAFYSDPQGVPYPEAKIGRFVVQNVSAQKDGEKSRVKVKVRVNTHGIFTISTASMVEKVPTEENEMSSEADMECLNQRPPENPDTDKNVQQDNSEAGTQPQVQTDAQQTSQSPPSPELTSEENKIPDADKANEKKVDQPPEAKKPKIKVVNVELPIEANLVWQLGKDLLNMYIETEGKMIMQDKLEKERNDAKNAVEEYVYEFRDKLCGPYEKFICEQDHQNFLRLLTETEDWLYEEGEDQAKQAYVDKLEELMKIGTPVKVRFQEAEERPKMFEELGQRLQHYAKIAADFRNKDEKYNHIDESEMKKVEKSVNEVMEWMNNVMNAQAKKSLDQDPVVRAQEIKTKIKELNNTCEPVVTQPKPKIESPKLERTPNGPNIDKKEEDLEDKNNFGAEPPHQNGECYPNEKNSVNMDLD

[8] = Cell cycle arrest in human U251MG cells assessed as accumulation at G2/M phase at 5 uM for 15 hrs by flow cytometry; format: functional, cell-based; conditions: U-251
[9] = test system: U-251; assay: Induction of apoptosis in human U251MG cells assessed as cleaved caspase 3 level at 8 uM after 24 to 48 hrs by immunoblot analysis; format: functional, cell-based
[10] = test system: U-251; assay: Increase in importin subunit alpha2 expression in human U251MG cells at 5 uM for 1 hr by mass spectrometry relative to control; format: functional; summary of the method: as §1
[11] = biological target: Stalled ribosome sensor GCN1 (Homo sapiens) (UniProt Q92616); assay: Decrease in GCN1 expression in human U373MG cells at 5 uM for 2 hrs by immunoblot analysis; format: functional, cell-based; conditions: U-373MG ATCC
Chain of Stalled ribosome sensor GCN1 (Homo sapiens) (Q92616 whole entry): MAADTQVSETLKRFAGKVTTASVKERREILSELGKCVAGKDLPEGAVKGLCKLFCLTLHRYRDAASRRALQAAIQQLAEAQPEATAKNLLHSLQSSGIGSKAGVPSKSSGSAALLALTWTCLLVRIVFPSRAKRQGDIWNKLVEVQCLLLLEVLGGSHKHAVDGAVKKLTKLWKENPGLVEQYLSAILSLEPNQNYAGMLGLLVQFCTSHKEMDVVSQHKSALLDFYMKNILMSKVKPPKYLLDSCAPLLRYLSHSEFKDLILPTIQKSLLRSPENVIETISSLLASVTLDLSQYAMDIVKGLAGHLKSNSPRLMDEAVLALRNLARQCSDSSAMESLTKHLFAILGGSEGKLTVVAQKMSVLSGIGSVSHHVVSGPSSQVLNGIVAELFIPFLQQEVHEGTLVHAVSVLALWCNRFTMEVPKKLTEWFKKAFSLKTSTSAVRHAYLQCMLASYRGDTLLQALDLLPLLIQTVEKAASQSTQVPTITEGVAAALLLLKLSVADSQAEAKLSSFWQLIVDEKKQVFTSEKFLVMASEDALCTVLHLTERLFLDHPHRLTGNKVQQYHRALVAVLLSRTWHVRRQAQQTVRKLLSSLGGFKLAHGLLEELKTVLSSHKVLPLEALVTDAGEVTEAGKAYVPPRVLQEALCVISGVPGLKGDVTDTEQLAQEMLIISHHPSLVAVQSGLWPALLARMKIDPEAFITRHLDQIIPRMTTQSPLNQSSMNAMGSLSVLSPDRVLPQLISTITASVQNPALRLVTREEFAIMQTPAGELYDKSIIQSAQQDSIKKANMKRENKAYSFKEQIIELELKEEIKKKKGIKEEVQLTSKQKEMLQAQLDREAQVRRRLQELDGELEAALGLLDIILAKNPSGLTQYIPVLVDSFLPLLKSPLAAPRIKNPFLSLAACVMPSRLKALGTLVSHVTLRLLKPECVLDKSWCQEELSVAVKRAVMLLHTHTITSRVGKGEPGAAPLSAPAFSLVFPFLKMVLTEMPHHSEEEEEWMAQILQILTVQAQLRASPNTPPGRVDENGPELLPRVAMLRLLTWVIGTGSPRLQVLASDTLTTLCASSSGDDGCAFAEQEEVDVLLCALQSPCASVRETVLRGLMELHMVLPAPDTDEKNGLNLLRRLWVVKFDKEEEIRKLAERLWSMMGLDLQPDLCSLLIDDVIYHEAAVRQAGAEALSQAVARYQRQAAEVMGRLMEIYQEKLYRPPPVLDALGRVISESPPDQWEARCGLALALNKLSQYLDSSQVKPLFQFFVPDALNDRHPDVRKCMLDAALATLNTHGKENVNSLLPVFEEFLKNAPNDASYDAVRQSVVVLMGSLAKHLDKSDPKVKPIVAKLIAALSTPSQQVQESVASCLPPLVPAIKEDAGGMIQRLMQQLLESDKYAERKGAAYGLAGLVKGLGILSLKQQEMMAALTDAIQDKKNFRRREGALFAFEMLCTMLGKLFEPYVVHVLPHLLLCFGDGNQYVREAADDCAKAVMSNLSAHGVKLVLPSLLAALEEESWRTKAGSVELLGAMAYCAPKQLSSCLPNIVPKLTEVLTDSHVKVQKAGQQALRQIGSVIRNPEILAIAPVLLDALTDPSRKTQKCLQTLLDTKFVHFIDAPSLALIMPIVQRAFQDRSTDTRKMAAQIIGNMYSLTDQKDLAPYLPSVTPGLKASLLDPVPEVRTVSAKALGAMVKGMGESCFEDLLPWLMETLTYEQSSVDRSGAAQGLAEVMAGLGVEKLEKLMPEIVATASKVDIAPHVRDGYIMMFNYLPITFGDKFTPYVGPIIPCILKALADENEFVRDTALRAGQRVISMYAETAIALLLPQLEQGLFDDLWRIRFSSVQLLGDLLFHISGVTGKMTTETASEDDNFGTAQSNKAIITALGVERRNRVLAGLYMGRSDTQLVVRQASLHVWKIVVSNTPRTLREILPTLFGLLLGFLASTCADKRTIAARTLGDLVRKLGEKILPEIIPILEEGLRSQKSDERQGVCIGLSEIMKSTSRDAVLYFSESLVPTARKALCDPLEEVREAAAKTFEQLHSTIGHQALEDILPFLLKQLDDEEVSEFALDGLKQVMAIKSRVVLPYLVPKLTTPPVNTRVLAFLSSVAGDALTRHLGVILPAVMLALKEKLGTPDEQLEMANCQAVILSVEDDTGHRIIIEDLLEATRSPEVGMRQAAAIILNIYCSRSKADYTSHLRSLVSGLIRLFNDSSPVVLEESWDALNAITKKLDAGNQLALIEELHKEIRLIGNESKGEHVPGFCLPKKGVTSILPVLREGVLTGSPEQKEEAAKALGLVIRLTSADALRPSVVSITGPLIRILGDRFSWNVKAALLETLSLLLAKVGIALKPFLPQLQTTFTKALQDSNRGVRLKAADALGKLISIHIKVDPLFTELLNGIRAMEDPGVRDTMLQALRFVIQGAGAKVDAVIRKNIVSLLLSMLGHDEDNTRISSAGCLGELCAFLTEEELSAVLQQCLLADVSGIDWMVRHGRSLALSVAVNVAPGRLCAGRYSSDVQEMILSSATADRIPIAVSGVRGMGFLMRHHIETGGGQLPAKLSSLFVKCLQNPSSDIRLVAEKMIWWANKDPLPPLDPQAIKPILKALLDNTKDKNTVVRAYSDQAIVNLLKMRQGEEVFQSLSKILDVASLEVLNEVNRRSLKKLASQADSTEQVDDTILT

[12] = Decrease in G6PD expression in human U251MG cells at 5 uM for 2 hrs by immunoblot analysis; format: functional, cell-based; conditions: U-251
[13] = test system: U-251; assay: Antimitotic activity in human U251MG cells assessed as defect in sister chromatid segragation at 8 uM after 15 hrs confocal microscopic analysis; format: functional, cell-based
Summary of the method: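 U251MG on coverslips synchronized by double thymidine block (2 mM), released 9 h, treated 15 h (8 μM; paclitaxel 100 nM). Fixed 4% paraformaldehyde, digitonin-permeabilized, BSA-blocked, stained for β-tubulin and MAP1B with DAPI counterstain; chromatid structure and segregation scored by confocal microscopy.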

[14] = Cytotoxicity against mouse NIH/3T3 cells at 2.5 uM by trypan blue exclusion with phase contrast microscopy; format: cell-based; conditions: nih3t3, 2.5 µM
[15] = test system: U-251; assay: Antitumor activity against human U251MG cells xenografted in mouse assessed as decrease in pStat3 level in tumor at 2 mg/kg three times a week for 33 days administered via oral gavage by immunoblot analysis; format: functional, organism-based; summary of the method: as §3
[16] = biological target: Stalled ribosome sensor GCN1 (Homo sapiens) (UniProt Q92616); assay: Decrease in GCN1 expression in human U251MG cells at 5 uM for 1 hr by mass spectrometry relative to control; format: functional, cell-based; conditions: U-251; summary of the method: as §2
[17] = test system: Mus musculus; assay: Toxicity in mouse xenografted with U251MG cells assessed as loss of appetite at 2 mg/kg three times a week for 33 days administered via oral gavage; format: organism-based, U-251; conditions: in vivo, 792 h
Summary of the method: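 Four-week-old female athymic nude mice, injected subcutaneously in the left flank with 7.3×10^6 U251MG cells in PBS/matrigel (1:1). Tumors of 170–250 mm^3 formed by day 20, and groups were matched for mean size. Dosing was 2 mg/kg by oral gavage, three times weekly for 33 days, with 1% DMSO vehicle. Animals were monitored daily and weighed every 3 days.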

[18] = Cytotoxicity against mouse V-Src -transformed NIH/3T3 cells at 2.5 uM by trypan blue exclusion with phase contrast microscopy; format: cell-based; conditions: nih3t3, 2.5 µM
[19] = biological target: T1, Signal transducer and activator of transcription 3 (Homo sapiens, UniProt P40763); assay: Inhibition of Stat3 phosphorylation in human U251MG cells transfected with Stat3 flag-tagged coliled coil domain at 5 uM after 1.5 hrs by immunoblot analysis; format: cell-based; conditions: U-251
T1 sequence (P40763 whole entry, the tested form may be a part): as the sequence (P42227 whole entry) above, with D760E counted along it
Summary of the method: (§4)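 U251MG cells transiently transfected with 7.5–21 μg FLAG-Stat3 NTD, CCD, DBD or CTD plasmid, or pcDNA3 mock. Re-seeded 24 h later; after another 18 h, treated with or without 5 μM compound for 1.5 h. Whole-cell lysates immunoblotted for FLAG, pY705Stat3, Stat3, GAPDH. 0.025% DMSO control. Representative of 2 independent determinations.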

[20] = Cytotoxicity against mouse NIH/3T3 cells after 72 hrs by cyquant cells; format: cell-based; conditions: NIH3T3, 72 h
Summary of the method: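 CyQuant proliferation assay after 72 h compound exposure of cultured cells; relative viability normalized to DMSO-treated control; IC50 values derived. Glioma lines grown in RPMI or DMEM with 10% FBS and 1% nonessential amino acids.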

[21] = biological target: T1, Signal transducer and activator of transcription 3; assay: Inhibition of Stat3 activity in human U251MG cells assessed as decrease in Bcl-2 expression at 5 uM after 24 hrs by immunoblot analysis; format: cell-based; conditions: U-251
Summary of the method: (§5)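 U251MG cells treated with 5 μM compound for 0–24 h. Whole-cell lysates immunoblotted for pStat3, Stat3, c-Myc, Bcl-2, Bcl-xL, Mcl-1, GAPDH. Control was 0.025% DMSO.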

[22] = biological target: Heat shock protein 105 kDa (Homo sapiens) (UniProt Q92598); assay: Decrease in Hsp105 expression in human U251MG cells at 5 uM for 1 hr by mass spectrometry relative to control; format: functional, cell-based; conditions: U-251; summary of the method: as §2
[23] = biological target: T1, Signal transducer and activator of transcription 3; assay: Inhibition of Stat3 phosphorylation in human U251MG cells transfected with Stat3 flag-tagged DNA-binding domain at 5 uM after 1.5 hrs by immunoblot analysis; format: cell-based; conditions: U-251; summary of the method: as §4
[24] = biological target: T1, Signal transducer and activator of transcription 3; assay: Inhibition of Stat3 activity in human U251MG cells assessed as decrease in Mcl-1 expression at 5 uM after 24 hrs by immunoblot analysis; format: cell-based; conditions: U-251; summary of the method: as §5
[25] = biological target: T1, Signal transducer and activator of transcription 3; assay: Inhibition of Stat3 phosphorylation in human U251MG cells transfected with Stat3 flag-tagged N-terminal domain at 5 uM after 1.5 hrs by immunoblot analysis; format: cell-based; conditions: U-251; summary of the method: as §4
[26] = biological target: Tyrosine-protein kinase JAK2 (Homo sapiens) (UniProt O60674); assay: Modulation of Jak2 phosphorylation in human U251MG cells at 5 uM after 0.5 to 24 hrs by immunoblot analysis; format: cell-based; conditions: U-251
Summary of the method: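 U251MG glioma cells (RPMI or DMEM, 10% FBS, 1% nonessential amino acids) treated with 5 μM compound for 0–24 h; 0.025% DMSO control. Whole-cell lysates of equal total protein immunoblotted for pErk1/2, Erk1/2, pJAK2 and JAK2 with β-actin or GAPDH loading controls. Representative of 2–4 independent determinations.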

inhibition [7] | inhibition [11] | SMILES | Activity [2] | inhibition [4] | Activity [6] | fold change (FC) [10] | inhibition [12] | Activity [13] | Activity [15] | Activity [17] | further results
Active | Active | C/C=C(\C)C(=O)OCC1=C2/C(=C\[C@@]3(C)CC[C@](O)(O3)[C@H](C)C[C@@H]2O)OC1=O | Active | Active | Active | 2.421 | Active | Active | Active | Non-toxic | fold change (FC) [1]: 0.305; fold change (FC) [3]: 0.275; inhibition [5]: Active; Activity [8]: Active; Activity [9]: inactive; Activity [14]: Non-toxic; fold change (FC) [16]: 0.555; Activity [18]: Toxic
Active | Active | C/C=C(\C)C(=O)O[C@H]1C[C@@H](C)[C@]2(O)CC[C@](C)(/C=C3/OC(=O)C(COC(C)=O)=C31)O2 | Active | Active | Active | 2.0137 | Active | Active | Active | Non-toxic | inhibition [19]: Active; IC50 [20]: 2000 nM; inhibition [21]: Active; fold change (FC) [22]: 0.501; inhibition [23]: inactive; inhibition [24]: Active; inhibition [25]: Active; Activity [26]: Active
